This is an account of results in ChEMBL document CHEMBL5321212, “Design, synthesis, and evaluation of substituted alkylindoles that activate G protein-coupled receptors distinct from the cannabinoid CB1 and CB2 receptors” (Eur J Med Chem, 2023).

pEC50, pKi: −log10 of the molar value. Activity calls are given as the source filed them. No cut-off for these calls is given here.

Assay [1] in a line: Displacement of [3H]-WIN55212-2 from HEK293 cell membrane lacking CB1R and CB2R assessed as inhibition constant. In kind it is cell membranes, Homo sapiens. In outline:
(§1)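 HEK293 membranes (P2 fractions from independent cultures) incubated with [³H]WIN55212-2 plus increasing concentrations of competitor; specific binding determined by filtration. Ki derived from competition curves, fitted as one or two sites (high and low affinity) where curves were biphasic. n = 3–8 independent membrane preparations, each run in triplicate.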

Assay [2] deals with HEK293. Description: (§2) Induction of [35S]GTPgammaS binding to HEK293 cell membrane lacking CB1R and CB2R by filtration assay. In kind it is cell membranes. To be noted: Homo sapiens. In outline:
(§3)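 [³⁵S]GTPγS binding to HEK293 cell membranes stimulated by compound. Gi/o dependence tested by pretreating cultured cells with pertussis toxin (100 ng/ml, 20 h). Where stated, CB1R antagonist […] (1 μM) or CB2R antagonist SR144528 (1 μM) was present. Mean ± SEM of n = 3–4 experiments, each in triplicate.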
Background: GTPγS resists hydrolysis and so accumulates on activated G proteins.

Assay [3] relates to Cell membrane. The assay is described as follows: Displacement of [3H]-WIN55212-2 from HEK293 cell membrane lacking CB1R and CB2R at 1 uM. In kind it is subcellular. Particulars: Homo sapiens. In general terms: Loss of bound radioactivity is the signal in a displacement assay; it reports binding, not function.
Assay [4] can be described thus: as §2. Format: cell membranes, Homo sapiens. In a few lines: as §3
In assay [5] the test system is Cell membrane. The assay is described as follows: Displacement of [3H]-WIN55212-2 from HEK293 cell membrane lacking CB1R and CB2R assessed as inhibition constant for lower affinity site. Format: subcellular. Particulars: Homo sapiens. In a few lines:
as §1

Assay [6] relates to HEK293. Description: Induction of HA-tagged human CB1R internalization in HEK293 cells. In kind it is functional, cell-based. In outline: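 HEK293 cells stably expressing HA-tagged human CB1R exposed to compound at 3 μM. Internalization measured and expressed as % of vehicle control. Antagonism tested with […] (1 μM). Positive control CP55940 (1 μM). Mean ± SEM of 3–5 independent experiments. One-way ANOVA with Bonferroni post-test.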

The subject of assay [7] is HEK293. The assay is described as follows: Induction of HA-tagged human CB2R internalization in HEK293 cells. In kind it is functional, cell-based. In outline:
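HEK293 cells stably expressing HA-tagged human CB2R exposed to compound at 3 μM. Internalization measured and expressed as % of vehicle control. Antagonism tested with AM630 (1 μM). Positive control CP55940 (1 μM). Mean ± SEM of 3–5 independent experiments. One-way ANOVA with Bonferroni post-test.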

In assay [8] the test system is Cell membrane. Description: Displacement of [3H]-WIN55212-2 from HEK293 cell membrane lacking CB1R and CB2R assessed as inhibition constant for higher affinity site. Particulars: Homo sapiens. Format: subcellular. In a few lines:
as §1

Assay [9] has as its system HEK293. The assay is described as follows: Induction of [35S]GTPgammaS binding to HEK293 cell membrane lacking CB1R and CB2R in presence of SR141716 by filtration assay. Format: cell membranes. To be noted: Homo sapiens. In outline:
as §3

Assay [10] concerns Cell membrane. The assay is described as follows: Displacement of [3H]-WIN55212-2 from HEK293 cell membrane lacking CB1R and CB2R in presence of GTPgammaS by filtration assay. In kind it is subcellular. Particulars: Homo sapiens. In outline: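 HEK293 membranes incubated with [³H]WIN55212-2 and test compound, with or without GTPγS (20 μM). Specific binding determined by filtration assay. Mean ± SEM of n = 3–4 experiments, each in triplicate.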

The subject of assay [11] is HEK293. The assay is described as follows: Induction of [35S]GTPgammaS binding to HEK293 cell membrane lacking CB1R and CB2R in presence of SR144528 by filtration assay. Particulars: Homo sapiens. Format: cell membranes. In outline:
as §3

As usually defined, the pKi is the Ki on a negative log10 scale, so that one unit is a factor of ten. Regarding `C1=C(CCN2CCOCC2)c2ccccc2/C1=C\c1cccc2ccccc12`, the negative-log Ki (pKi) in assay [1] is 6.36. Besides, in the assay with HEK293 [2], the result was Active.

For `Cc1ccc(C(=O)c2c(C)n(CCN3CCOCC3)c3cc(Cl)cc(Cl)c23)c2ccccc12`, the result in the assay with Cell membrane [3] was inactive.

In the case of `COc1ccc2c(c1)c(C(=O)c1ccc(C)c3ccccc13)c(C)n2CCN1CCOCC1`, the outcome with Cell membrane [3] was inactive.

Usually pEC50 stands for −log10 of the EC50, conventionally taken in molar units. Take `Cc1ccc(C(=O)c2c(C)n(CCN3CCOCC3)c3cc(Cl)ccc23)c2ccccc12`: the pKi in [1] was 8.46. In assay [4], this compound showed a pEC50 of 8.46.

In the case of `Cc1ccc(C(=O)c2c(C)n(C3CC3)c3ccccc23)c2ccccc12`, the pKi in [1] is 6.93.

Take `CCn1c(C)c(C(=O)c2ccc(OC)cc2)c2ccccc21`: the outcome in the assay with Cell membrane [3] was inactive.

Consider `CCCn1c(C)c(C(=O)c2ccc(C)c3ccccc23)c2ccccc21`, for which the pKi in assay [1] was 7.02.

`Cn1cc(C(=O)N2CCCc3ccccc32)c2ccccc21`: the result with Cell membrane [3] was inactive.

Turning to `Cc1ccc(C(=O)c2c3n(c4ccccc24)CCCC3)c2ccccc12`, the KiL with Cell membrane [5] is 2.6 µM. Further, the result in the assay with HEK293 [6] and in the assay on HEK293 [7] was Active. For the same compound, the KiH with Cell membrane [8] was found to be 5.5 nM.

Turning to `C1=C(CCN2CCOCC2)c2ccccc2/C1=C/c1cccc2ccccc12`, the pKi in assay [1] was 5.47.

Consider `Cc1c(C(=O)c2cccc3ccccc23)c2cccc3c2n1[C@H](CN1CCOCC1)CO3`, for which, in the assay with Cell membrane [3], the outcome was inactive.

As for `Cc1c(C(=O)c2cccc3ccccc23)c2cccc3c2n1[C@@H](CN1CCOCC1)CO3`, the KiL in the assay with Cell membrane [5] turned out to be 0.0072 µM. For the same compound, in the assay on Cell membrane [8], the KiH amounted to 0.027 nM.

`COc1ccc2c(C(=O)c3ccc(C)c4ccccc34)c(C)n(CCN3CCOCC3)c2c1`: the pKi in [1] was 6.95. This compound also had a pEC50 in assay [4] of 6.64.

As for `CCCn1cc(C(=O)c2ccc(C)c3ccccc23)c2ccccc21`, the pKi in [1] is 6.50.

Regarding `Cc1ccc(C(=O)c2c(C)n(C)c3ccccc23)c2ccccc12`, the KiL with Cell membrane [5] was 2.6 µM. Further, the KiH in the assay on Cell membrane [8] was 0.8 nM.

In the case of `Cc1c(C(=O)c2cccc3ccccc23)c2ccccc2n1C`, in the assay on Cell membrane [5], the KiL came out at 1 µM. Also, the KiH in the assay on Cell membrane [8] amounted to 2.1 nM.

`Cc1ccc(C(=O)c2c(C)n(CCN3CCOCC3)c3cnccc23)c2ccccc12`: the KiL with Cell membrane [5] stood at 2.1 µM. The KiH in the assay with Cell membrane [8] is 5.8 nM.

Take `Cc1ccc(C(=O)c2c(C)n(CCN3CCOCC3)c3ccc(Cl)cc23)c2ccccc12`: the KiL with Cell membrane [5] is 2.3 µM. In the assay on Cell membrane [8], the KiH came out at 10 nM.

Take `Cc1ccc(C(=O)c2c(C(F)(F)F)n(CCN3CCOCC3)c3ccccc23)c2ccccc12`: the pKi in [1] was 6.01.

As for `CCn1cc(C(=O)c2ccc(C)c3ccccc23)c2ccccc21`, in assay [1], the pKi is 6.99.

Regarding `CC1=C(CCN2CCOCC2)c2ccccc2/C1=C/c1cccc2ccccc12`, the pKi in assay [1] was 6.33.

Turning to `CCn1c(C)c(C(=O)c2ccc(C)c3ccccc23)c2ccccc21`, the KiL with Cell membrane [5] was found to be 0.085 µM. Also, the result in the assay on HEK293 [6] was inactive. Also, the outcome in the assay with HEK293 [9], in the assay on Cell membrane [10], in the assay on HEK293 [7] and in the assay with HEK293 [11] was Active. The compound also had a pEC50 in assay [4] of 8.30. The KiH in the assay on Cell membrane [8] worked out at 1.5 nM.

As for `Cc1ccc(C(=O)c2c(C)n(CC(F)(F)F)c3ccccc23)c2ccccc12`, the outcome with HEK293 [6] was inactive. The result in the assay on HEK293 [7] was Active. The negative-log Ki (pKi) in [1] was 8.74.

Turning to `CC1=C(CCN2CCOCC2)c2ccccc2/C1=C\c1cccc2ccccc12`, the pKi in assay [1] was 6.33. The outcome with HEK293 [2] was Active.

On to `Cc1ccc(C(=O)c2c(C)n(CCN3CCOCC3)c3ccccc23)c2ccccc12`, for which, in the assay on Cell membrane [5], the KiL was determined as 0.09 µM. The result in the assay with HEK293 [6] and with HEK293 [7] was Active. Moreover, the KiH with Cell membrane [8] is 0.8 nM.

As to `Cc1ccc(C(=O)c2c(C)n(CCN3CCOCC3)c3ncccc23)c2ccccc12`, in the assay with Cell membrane [5], the KiL is 0.382 µM. The result with HEK293 [6] and in the assay with HEK293 [7] was Active. The compound also showed a pEC50 in [4] of 8.96. Further, in the assay with Cell membrane [8], the KiH was 0.4 nM.
